Test results as given in ChEMBL document CHEMBL1134957, “Synthesis and SAR of 4-carboxy-2-azetidinone mechanism-based tryptase inhibitors” (Bioorg Med Chem Lett, 2002).

Legend:
Tryptase = Tryptase (Homo sapiens, UniProt Q9BZJ3+Q15661+Q9NRR2); test: In vitro inhibition of human tryptase.
[1] = Aqueous Stability (half-life period) at pH 9 and 37 degrees; type: ADME; details: aqueous solution
How it was run: (§1)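 Compound half-life, reported in hours, was measured by incubation in aqueous buffer at 37 °C, run separately at pH 7 and pH 9.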

[2] = Aqueous Stability (half-life period) at pH 7 and 37 degrees; type: ADME; details: aqueous solution; how it was run: as §1
Homo sapiens [3] = species: Homo sapiens; test: Selectivity for human tryptase compared to human plasmin.
Homo sapiens [4] = species: Homo sapiens; test: Selectivity for human tryptase compared to human tissue plasminogen activator tissue.
Homo sapiens [5] = species: Homo sapiens; test: Selectivity for human tryptase compared to human trypsin.
Homo sapiens [6] = species: Homo sapiens; test: Selectivity for human tryptase compared to human urokinase plasminogen activator.
Homo sapiens [7] = species: Homo sapiens; test: Selectivity for human tryptase compared to human thrombin.
Cavia porcellus [8] = test: Effect (decrease in dynamic lung compliance) on pulmonary mechanics of ovalbumin-sensitized guinea pigs following allergen induced bronchoconstriction upon intratracheal dosage of 75 ug/kg 10 min prior to ovalbumin challenge; type: functional
How it was run: (§2)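 Guinea pigs were sensitized by ip ovalbumin with aluminum hydroxide on days 0 and 14, plus cyclophosphamide (30 mg/kg) on day 12, and used between days 35 and 65. Under Na-pentobarbital anesthesia they were mechanically ventilated, with intratracheal flow and pressure recorded in real time. Ten min before iv ovalbumin challenge, compound was given as an intratracheal aerosol spray. Rlung and Cdyn were recorded as % change (n=9).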

Cavia porcellus [9] = species: Cavia porcellus; test: Effect (decrease in dynamic lung compliance) on pulmonary mechanics of ovalbumin-sensitized guinea pigs following allergen induced bronchoconstriction; type: functional; how it was run: as §2
Cavia porcellus [10] = test: Effect (increase in lung resistance (Rlung)) on pulmonary mechanics of ovalbumin-sensitized guinea pigs following allergen induced bronchoconstriction upon intratracheal dosage of 75 ug/kg 10 min prior to ovalbumin challenge; type: functional; how it was run: as §2
Cavia porcellus [11] = species: Cavia porcellus; test: Effect (increase in lung resistance (Rlung)) on pulmonary mechanics of ovalbumin-sensitized guinea pigs following allergen induced bronchoconstriction; type: functional; how it was run: as §2
Cavia porcellus [12] = species: Cavia porcellus; test: Dose required for the inhibition of the cellular inflammatory response in ovalbumin-sensitized guinea pigs was evaluated by the reduction in cell count by 70-80%; type: functional
How it was run: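 Ovalbumin-sensitized guinea pigs were given saline or compound as an intratracheal spray at two dose levels (75 or 225 per kg), and the tracheal incision was closed. Ovalbumin was injected into the jugular vein about 6 min after dosing, and the animals recovered from anesthesia. Bronchoalveolar lavage cell counts and protein were measured 24 h later. Controls were sham-operated animals without ovalbumin challenge.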

Homo sapiens [13] = species: Homo sapiens; test: Ratio of inhibitiroy activities against human tryptase and human plasminogen activator urokinase microPa

IC50 (Tryptase) [nM] | half-life [1] [h] | half-life [2] [h] | Selectivity ratio (Homo sapiens [3]) | Selectivity ratio (Homo sapiens [4]) | Selectivity ratio (Homo sapiens [5]) | Selectivity ratio (Homo sapiens [6]) | Selectivity ratio (Homo sapiens [7]) | Selectivity ratio (Homo sapiens [13]) | SMILES | Cdyn (Cavia porcellus [8]) [% delta] | Cdyn (Cavia porcellus [9]) [% delta] | Rlung (Cavia porcellus [10]) [% delta] | Rlung (Cavia porcellus [11]) [% delta] | Dose (Cavia porcellus [12]) [mg/kg]
6 | 2.2 | > 48 | – | – | – | – | – | – | N=C(N)NCCC[C@H]1C(=O)N(C(=O)Nc2ccccc2)[C@@H]1C(=O)O (stereo in doubt; 8a) [listing 1 of 2 here] | – | – | – | – | –
7 | 2.5 | > 48 | 232 | > 1500 | 3 | 154 | > 1500 | – | CC(C)(C)C(=O)N1CCN(C(=O)N2C(=O)[C@H](CCCN=C(N)N)[C@H]2C(=O)O)CC1 | – | – | – | – | –
13 | 1.7 | > 48 | 147 | > 2500 | 14 | 43 | 556 | – | N=C(N)NCCC[C@H]1C(=O)N(C(=O)N2CCN(S(=O)(=O)c3ccccc3)CC2)[C@@H]1C(=O)O | – | – | – | – | –
– | 9.1 | > 48 | – | – | – | – | – | – | N=C(N)NCCC[C@H]1C(=O)N(C(=O)NC2CCCCC2)[C@@H]1C(=O)O | – | – | – | – | –
9 | – | – | 17 | 128 | 1 | 3 | 142 | – | N=C(N)NCCC[C@H]1C(=O)N(C(=O)c2ccccc2)[C@@H]1C(=O)O | – | – | – | – | –
– | – | – | 52 | 117 | 1 | 3 | 1550 | – | N=C(N)NCCC[C@H]1C(=O)N(C(=O)Nc2ccccc2)[C@@H]1C(=O)O (stereo in doubt; 8a) [listing 2 of 2 here] | – | – | – | – | –
4 | 6.2 | > 48 | 295 | > 8250 | 8 | 218 | > 8250 | – | CC(C)(C)OC(=O)N1CCN(C(=O)N2C(=O)[C@H](CCCN=C(N)N)[C@H]2C(=O)O)CC1 | – | – | – | – | –
4 | 8 | > 48 | 430 | > 8250 | 18 | 135 | 2620 | – | CC(C)(C)NC(=O)N1CCN(C(=O)N2C(=O)[C@H](CCCN=C(N)N)[C@H]2C(=O)O)CC1 | -43 | -69 | 89 | 421 | 0.225
71 | 6.8 | > 48 | 45 | 465 | 2 | 16 | 465 | – | N=C(N)NCCC[C@H]1C(=O)N(C(=O)NCc2ccccc2)[C@@H]1C(=O)O | – | – | – | – | –
5380 | – | – | – | – | – | – | – | – | N=C(N)NCCC[C@H]1C(=O)N(C(=O)Nc2ccccc2)[C@@H]1C(=O)O (stereo in doubt) [listing 1 of 2 here] | – | – | – | – | –
– | – | – | > 6 | > 6 | 0.3 | – | – | – | N=C(N)NCCC[C@H]1C(=O)N(C(=O)Nc2ccccc2)[C@@H]1C(=O)O (stereo in doubt) [listing 2 of 2 here] | – | – | – | – | –
5 | 6.4 | > 48 | 227 | > 6600 | 3 | 520 | > 6600 | – | CCN(CC)C(=O)N1CCN(C(=O)N2C(=O)[C@H](CCCN=C(N)N)[C@H]2C(=O)O)CC1 | – | – | – | – | –
0.7 | 0.3 | 31.8 | 172 | 6800 | 3 | 75 | 177 | – | CNC(=O)[C@@H]1[C@@H](CCCN=C(N)N)C(=O)N1C(=O)N1CCN(C(=O)OC(C)(C)C)CC1 | – | – | – | – | –
9 | 5.6 | > 48 | 210 | > 1200 | 2 | – | 683 | 70 | COC(=O)N1CCN(C(=O)N2C(=O)[C@H](CCCN=C(N)N)[C@H]2C(=O)O)CC1 | – | – | – | – | –
11 | 6.5 | > 48 | 314 | > 1000 | 1.5 | 8 | > 1000 | – | CC(C)(C)CC(=O)N1CCN(C(=O)N2C(=O)[C@H](CCCN=C(N)N)[C@H]2C(=O)O)CC1 | – | – | – | – | –
992 | – | – | – | – | – | – | – | – | N=C(N)NCCC[C@H]1C(=O)N(C(=O)Nc2ccccc2)[C@@H]1C(=O)O (relative stereo) | – | – | – | – | –

SMILES | IC50 (Tryptase) [nM] | half-life [1] [h] | half-life [2] [h] | Selectivity ratio (Homo sapiens [3]) | Selectivity ratio (Homo sapiens [4]) | Selectivity ratio (Homo sapiens [5]) | Selectivity ratio (Homo sapiens [6]) | Selectivity ratio (Homo sapiens [7]) | Selectivity ratio (Homo sapiens [13]) | Cdyn (Cavia porcellus [8]) [% delta] | Cdyn (Cavia porcellus [9]) [% delta] | Rlung (Cavia porcellus [10]) [% delta] | Rlung (Cavia porcellus [11]) [% delta] | Dose (Cavia porcellus [12]) [mg/kg]
N=C(N)NCCC[C@H]1C(=O)N(C(=O)c2cccs2)[C@@H]1C(=O)O | 1 | < 0.1 | 8.7 | 12 | 109 | 3 | 5 | 190 | – | – | – | – | – | –
N=C(N)NCCC[C@H]1C(=O)N(C(=O)N2CCN(C(=O)c3ccccc3)CC2)[C@@H]1C(=O)O | 5.2 | 3.9 | > 48 | 332 | > 2000 | 1 | 142 | 286 | – | – | – | – | – | –
N=C(N)NCCC[C@H]1C(=O)N(S(=O)(=O)c2ccc(-c3ccccc3)cc2)[C@@H]1C(=O)O | 1 | < 0.1 | 10.6 | 47 | 4370 | 1 | 44 | 7 | – | – | – | – | – | –
N=C(N)NCCC[C@H]1C(=O)N(C(=O)N2CCN(C(=O)OCCc3ccccc3)CC2)[C@@H]1C(=O)O | 0.7 | 7 | > 48 | 302 | 14200 | 8 | 926 | 3320 | – | – | – | – | – | –
N=C(N)NCCC[C@H]1C(=O)N(C(=O)c2ccc(-c3ccccc3)cc2)[C@@H]1C(=O)O | 1 | < 0.1 | 11.1 | 8 | 1610 | 2 | 3270 | 65 | – | – | – | – | – | –
CC(C)(C)OC(=O)N1CCN(C(=O)N2C(=O)[C@H](CCCN=C(N)N)[C@H]2C(=O)N2CCCCC2)CC1 | 3 | 0.8 | > 48 | 205 | 4430 | 1 | 246 | 155 | – | – | – | – | – | –
CC(C)(C)OC(=O)N1CCN(C(=O)N2C(=O)[C@H](CCCN=C(N)N)[C@H]2C(N)=O)CC1 (single isomer, unassigned) | 0.4 | 0.3 | 42 | 227 | 8300 | 6 | 82 | 105 | – | – | – | – | – | –
